Source: ChEMBL document CHEMBL4513216, “Probing the Open Global Health Chemical Diversity Library for Multistage-Active Starting Points for Next-Generation Antimalarials” (ACS Infect Dis, 2020)

Assay: Toxicity liver stage against HepG2, at 10uM
Format: cell-based
Set-up: test concentration 10 uM, cell line HepG2-A16-CD81EGFP
Details: human, HepG2-A16-CD81EGFP cells; read-out: INHIBITION
Procedure, shortened: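 Uninfected HepG2-A16-CD81EGFP cells, 3 × 10^3 per well, 1536-well, plated on prespotted compound at 10 μM final, parasite-free screening media added to match infected plates; puromycin 10 μM positive, DMSO 0.5% negative; run in parallel with 48 h PbLuc assay at 37 °C, 5% CO2; viability by CellTiter-Glo luminescence, normalized to controls.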

Compound	cytotoxicity at 10 µM [%]
O=c1c2ccccc2nc2n1C(CSc1ccc(Br)cc1)CN2 (centres undefined)	6.76
CN(C(=O)c1cccc(C#N)c1)c1nnc(C2CCOC2)s1 (centres undefined)	5.96
N#Cc1c(F)cccc1N1CCC(NS(=O)(=O)c2cccs2)CC1	-7.39
COc1cc(CNCC(O)c2ccc(F)c(F)c2)cc2c1OCO2 (centres undefined)	-8.28
CS(=O)(=O)N1C[C@@H]2OCC(=O)N(CC3CC3)[C@@H]2C1	-13.8
CC(=O)N1N=C(c2ccccc2)OC1C(=O)N(C)Cc1ccccc1 (centres undefined)	2.37
COCC(O)CN1CCC(=O)N(Cc2ccco2)Cc2ccccc21 (centres undefined)	-5.62
CN1CC(C)(C)CN(C(=O)CCc2ccccc2)CC1=O	-0.191
CN1CCN(CCCNC(=O)c2nc3ccccc3c(=O)[nH]2)CC1	-5.46
COC(=O)[C@H](CC(C)C)NC(=O)c1snnc1-c1ccc(OC)cc1	10.1
CC(=O)N1CCc2ccc(NC(=O)c3cn(C)nn3)cc2C1	5.45
COCC(=O)N1CCC2(COCc3cnc(NCc4ccco4)nc32)C1 (centres undefined)	-1.75
Cc1ccc(N2CC[C@H]3OCC[C@@]3(C(=O)N(C)C)C2)nn1	1.11
CC(C)CN1C(=O)c2ccc(C(=O)NCCc3c[nH]cn3)cc2C1=O	9.66
CSc1[nH]nc(NC(=O)c2cccs2)c1C#N	-1.04
CCCNCc1ncc(C)c(OC)c1C	0.105
COc1ccc(-n2nnnc2C2(NCc3ccco3)CCCCC2)cc1	9.65
CN1CCN(C(=O)[C@@H]2CN(C)C[C@]23COc2ccc(F)cc2C3=O)CC1	3.06
Cc1nc(C)n(CCC(=O)N2CCc3ncc(Cl)cc3C2)n1	2.67
CS(=O)(=O)c1cn[nH]c1C1CCCN1C(=O)c1cccnc1 (centres undefined)	-14.6
Cc1noc(C2(C)CCCN(C(=O)c3cnn(C)c3)C2)n1 (centres undefined)	-17.3
CN(C)c1cc(C2CCCN2Cc2ccccc2OCC(=O)O)ccn1 (centres undefined)	-3.8

Compound	cytotoxicity at 10 µM [%]
NCc1cnn(-c2ccccc2C(=O)NCCc2ccccn2)c1	-19.5
O=c1ccn([C@H]2CCN(Cc3ncc[nH]3)CC[C@@H]2O)c(=O)[nH]1	13
COCC(=O)N1CCCC(c2noc3nc(C)cc(C(F)(F)F)c23)C1 (centres undefined)	-2.25
CN(C)C(=O)CN1CCC(c2cccc(Cc3ccc(F)cc3)n2)CC1	-22.3
O=C(c1ccccn1)N1CCCC(c2cc(C(F)F)n3ncnc3n2)C1 (centres undefined)	-1.74
O=S1(=O)NC2(CCCN(CCc3ccccc3)C2)COc2ccccc21 (centres undefined)	7.47
Cn1cc(CNCC(c2ccc(Cl)cc2)n2cccn2)cn1 (centres undefined)	1.21
CNC(=O)c1cccc(CNC2CCSc3c(Cl)cccc32)c1 (centres undefined)	12.8
CCCn1ccnc1-c1cccc(NC(=O)[C@H]2CCC(=O)N2)c1	-4.97
CCOC(C)C(=O)Nc1ccnn1-c1ccccc1C (centres undefined)	-7.89
COc1cccc(CCNC(=O)c2ccc(=O)n(C)c2)c1	-9.08
CCOc1cccc(CCNC(=O)NC2CCc3[nH]ncc3C2)n1 (centres undefined)	8.95
COCCn1c(C(=O)NCc2n[nH]c(C)n2)cc2ccccc21	-3.83
CC(Cn1cccn1)Nc1cnc2ccccc2n1 (centres undefined)	-7.67
N#CCCN(Cc1ccco1)C(=O)C1CCCc2ccccc21 (centres undefined)	-4.27
O=S(=O)(NCCc1ccccc1C(F)(F)F)N1CCOCC1	9.08
N#Cc1cccc(NC(=O)N(CC(F)F)C2CC2)c1	-16.1
CC(C)C1CCC(N2CCN(CCCS(C)(=O)=O)CC2)CC1 (centres undefined)	0.803
O=C(CN1CCc2cncnc2C1)NC(c1ccccc1)C1CC1 (centres undefined)	-9.1
CNS(=O)(=O)c1ccc(CNC(=O)Nc2cc(C)on2)s1	-2.34
CC(C)(C)c1cnc(CN2CCN(c3ncccn3)CC2)o1	-18.1
CCC(NC(=O)c1cc(OC)c2c(c1)OCCO2)c1cccs1 (centres undefined)	-6.66

Compound	cytotoxicity at 10 µM [%]
CC(C)n1ccc(C(=O)NCC(O)c2c(Cl)cccc2Cl)n1 (centres undefined)	1.81
Cc1nn(CC(C)C)c(C)c1CC(=O)N1CCCC(CNS(C)(=O)=O)C1 (centres undefined)	0.246
CCOCCOCc1cccc(CNc2cncc(-n3cccn3)n2)c1	7.74
CC(C)(C)OC(=O)NC(C)(C)c1noc(CSc2ccccn2)n1	9.18
Cc1cc(S(=O)(=O)Nc2cccc(OC(F)F)c2)sc1C(=O)O	-0.229
CC(NC(=O)C1=NN(C)C(=O)CC1)c1cccc(Cl)c1 (centres undefined)	-2.45
CCn1cc(C(=O)Nc2ccc(C)cc2C(=O)NC)cn1	5.81
CS(=O)(=O)Cc1cc(F)ccc1NCc1nnsc1Cl	-12.2
Cc1cccc(C(=O)N2CCCN(CCc3scnc3C)CC2)c1	-2.52
CN(c1cccc(C#N)c1)S(=O)(=O)c1cc(C(=O)O)ccc1Cl	-5.94
CC(C)OCCN1CCc2cncnc2C1	-7.52
Cc1ccc(-n2c(C)nnc2SCC(O)COCc2ccco2)cc1 (centres undefined)	-11.6
N#Cc1cc(NS(=O)(=O)CC2CCCCO2)ccc1F (centres undefined)	-14.1
Cc1csc(N2CCN(Cc3cnc4c(c3)c(C)nn4C)CC2)n1	-0.54
Cn1cc(NC(=O)Nc2ccc3c(c2)OCO3)cn1	-0.37
CCc1c(C)nc2ccccc2c1N1CCC(O)CC1	0.395
COc1cc(OC)c(CNC(=O)NCC(=O)N2CCCC2)c(OC)c1	10.4
Cc1cccc(C(=O)NC2CCN(c3cnn(C)c3)C2=O)n1 (centres undefined)	3.48
Cc1nc(C)n(CC2CCCN(CCc3ccncc3)C2)n1 (centres undefined)	-23
CN(C)CC(=O)N1Cc2nc(C(=O)NCc3ccccc3)oc2C1	-81.5
O=C(C1CCC1)N1CCc2onc(Cn3cccn3)c2C1	-1.13
CCOCC1CC2(CCN(C(=O)c3ccccc3F)CC2)CO1 (centres undefined)	2.26

Compound	cytotoxicity at 10 µM [%]
CCNc1nc2c(s1)C(=O)CN(C(=O)NCCc1ccccc1)C2	3.3
Cc1nccn1CCCn1c(=O)cnc2ccccc21	1.53
CCCc1cc(C(=O)N(Cc2cccnc2)C[C@@H]2CCC(=O)N2)no1	6.82
O=C(CCc1cc2n(n1)CCCN(CCc1ccccc1)C2)NC1CC1	12
COc1cccc(N2CCN(Cc3ccc4occc4c3)CC2=O)c1	24
Cc1nsc(NC(=O)N2CCc3sccc3C2)n1	18.5
COc1cccc2c1OCC(C(=O)NCCn1nc(C)c(Cl)c1C)C2 (centres undefined)	-5.89
O=C(O)C1(Cc2ccc(F)cc2)CCCN(Cc2ccncc2)C1 (centres undefined)	-0.566
CCn1nc(C)c(NC(=O)CN2CC[C@@H](F)C2)c1C	-1.2
CC(C)c1ccc(CC(=O)N2CCCC3(CN(C)C(=O)O3)C2)cc1 (centres undefined)	16.2
CCc1nc(C)c(CN2CCOC(Cc3ccccc3Cl)C2)[nH]1 (centres undefined)	-0.527
CCO[C@H]1C[C@@H](O)C12CCN(C(=O)CN1CCCCCC1=O)CC2	2.71
CN(C)C(Cn1ccnc1-c1ccccc1C(=O)O)c1ccccc1Cl (centres undefined)	-0.966
COc1ccccc1-c1noc(CCC(=O)NC(C)Cn2cccn2)n1 (centres undefined)	5.67
Cc1cccc(=O)n1CCC(=O)N1CCC2(CC1)OCCCC2O (centres undefined)	-1.95
CC(=O)Nc1ccc(C(=O)N(C)C(C)Cc2cc(C)ccn2)cn1 (centres undefined)	1.32
Cc1ccccc1N1CCN(C(=O)Cn2ccnc2)CC1=O	-1.86
Cc1ccccc1OCC1CCCN(C(=O)CN(C)C2CCNCC2)C1 (centres undefined)	-5.54
O=C(Cn1ccnc1)N1C[C@@H]2CC[C@H](Oc3ccccc3)[C@@H]2C1	-3.71
O=S(=O)(c1ccccc1)N1CCCCC1c1cc[nH]n1 (centres undefined)	7.65
CCc1nc(C2CCCN2C(=O)c2ccc(N(C)C)nn2)no1 (centres undefined)	-11.4
COCc1ccc(C(=O)NCCCNc2ccc(C(F)(F)F)cn2)cc1	2.13

Compound	cytotoxicity at 10 µM [%]
COCC(=O)NC(C)Cc1cccc(Cl)c1 (centres undefined)	-8.72
Cn1ccnc1CN1CCN(Cc2noc(-c3ccccc3)n2)CC1	1.08
Cc1cnn(CCC(=O)N2CCCN(c3cccnn3)CC2)c1	1.47
Cc1nc(CN2CCN(C(=O)c3cc(C4CC4)on3)CC2)cs1	2.21
c1ccc2oc(CCCN3CCOC(Cn4cccn4)C3)nc2c1 (centres undefined)	0.987
Cc1noc(C)c1-c1cccc(C2CN(CC(=O)N(C)C)CCO2)n1 (centres undefined)	0.025
Cc1ccc(CN(CCCn2ccnc2)Cc2cnn(C)c2)s1	-18
O=C(NCC1CCOCC1)[C@H]1C[C@@H]2CCN(c3nncs3)C[C@@H]2O1	1.73
O=C(c1ccco1)N1CC[C@@H]2O[C@H](COCCN3CCCC3)CC[C@@H]21	-100
Cc1ccc(CN2CCn3c(CN4CCN(C)CC4)cnc3C2C)s1 (centres undefined)	8.39
Cc1ccc(CNC(c2cccc(F)c2)c2nccn2C)o1 (centres undefined)	5.48
O=C(N1CCOCC1)[C@@]12CCO[C@@H]1CCN(CC1CCCCC1)C2	3.59
Cc1cccc(COC[C@@H]2CC[C@H]3[C@H](CCN3C(=O)CC3CC3)O2)n1	-64.8
O=C1CO[C@@H]2CN(Cc3cccs3)C[C@H]2N1CC1CC1	-2.32
Cc1cncc(C(=O)N2C[C@H]3CCC[C@@]3(COc3ccccn3)C2)c1	1.08
O=C(NC[C@H]1OC[C@@H](NC2CCNCC2)[C@@H]1O)C1CCCC1	-10.5
CN(C)CC1CN(Cc2ccc(F)cc2)Cc2nccn2C1 (centres undefined)	-71.1
CC(C)C(N)CNS(=O)(=O)Cc1cccc2cccnc12 (centres undefined)	-9.32
CN(C)C(=O)COC[C@]12COC[C@H]1CN(CCc1ccccc1)C2	-1.69
O=C(NCc1ccccc1)C1=NOC2(CCNC2)C1 (centres undefined)	0.213
CN1C(=O)[C@@H]2CC[C@H]1CN(S(=O)(=O)c1ccc(Cl)cc1Cl)C2	1.47
